According to publication PMC4424388 (Mucosal Immunology, 2014):
Like-named read-outs stand apart in the source and are kept apart here.

Experiments:
[1] = test system: Streptococcus salivarius ssp thermophilus DSM20617; experiment: Antimicrobial radial diffusion assay; assay type: cell-based; conditions: 1 μg peptide, 2 mM DTT, at least three experiments
In short: (§1)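 Log-phase bacteria washed and diluted to OD600 0.1. Gel: 10 mM sodium phosphate (pH 7.4 or 5.7), 0.3 mg/ml TSB powder, 1% low-EEO agarose, 0–2 mM DTT. Peptide (1 μg/μl stock in 0.01% acetic acid) pipetted into punched wells; overlay gel poured after 3 h. Inhibition-zone diameter read after up to 48 h; 2.5 mm (well/vehicle) means no activity. ≥3 experiments, mean with s.e.m.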

[2] = test system: Bifidobacterium longum DSM 20219T; experiment: Antimicrobial radial diffusion assay; assay type: cell-based; conditions: 1 μg peptide, 2 mM DTT, at least three experiments
In short: as §1

[3] = test system: human TRX (with rat TRX reductase, NADPH); experiment: In vitro reduction assay, thioredoxin system; assay type: biochemical; conditions: TRX increased to 6 μM or incubation prolonged to 60 min; data not shown
[4] = test system: Lactobacillus acidophilus PZ 1138; experiment: Antimicrobial radial diffusion assay; assay type: cell-based; conditions: 1 μg peptide, 2 mM DTT, at least three experiments
In short: as §1

[5] = test system: Bif. adolescentis Ni3,29c; experiment: Turbidity broth assay; assay type: cell-based, Bifidobacterium adolescentis; conditions: higher peptide concentrations; causes apparent better growth in OD600
In short: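 Overnight Bif. adolescentis Ni3,29c was washed twice in 10 mM sodium phosphate with 1% TSB. About 5×10^5 CFU/ml were exposed to peptide at 1.25–128 μg/ml, with 2 mM DTT where indicated, for 2 h at 37 °C in an anaerobic jar. 6% TSB was then added and A600 read at 24 and 48 h; change plotted against concentration. CFU counted in parallel on Columbia blood agar. Triplicate experiments, mean with s.e.m.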

[6] = test system: Bifidobacterium breve PZ 1343; experiment: Antimicrobial radial diffusion assay; assay type: cell-based; conditions: 1 μg peptide, 2 mM DTT, at least three experiments
In short: as §1

[7] = In vitro reduction assay, glutathione; assay type: physicochemical; conditions: 5 mM reduced glutathione, 100 mM sodium phosphate, 2 mM EDTA; RP-HPLC; Supplementary Figure 4
[8] = test system: Bifidobacterium adolescentis Ni3,29c; experiment: Antimicrobial radial diffusion assay; assay type: cell-based; conditions: 1 μg peptide, 2 mM DTT, at least three experiments
In short: as §1

[9] = test system: glutaredoxin; experiment: In vitro reduction assay, glutaredoxin; assay type: biochemical; conditions: 3 μM glutaredoxin with 5 mM reduced glutathione; RP-HPLC; Supplementary Figure 4
In short: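 Glutathione-based system: 5 mM reduced glutathione in 100 mM sodium phosphate with 2 mM EDTA, plus 3 μM active glutaredoxin or buffer only, incubated with oxidized peptide. Mixtures acidified with trifluoroacetic acid and analysed by RP-HPLC: C18 column, 15–45% acetonitrile (TFA-containing solvents) over 30 min at 25 °C and 0.8 ml/min.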

[10] = Chemical reduction by DTT; assay type: physicochemical; conditions: incubation extended to 3 h or DTT increased to 10 mM; data not shown
[11] = test system: (anaerobic) commensal gut bacteria; experiment: Antimicrobial radial diffusion assay, bacteria not given; assay type: cell-based; conditions: 1 μg peptide, 2 mM DTT
In short: as §1

[12] = test system: human TRX (with rat TRX reductase, NADPH); conditions: cited from earlier work
[13] = test system: Bif. adolescentis Ni3,29c; experiment: Transmission electron microscopy of bacteria; assay type: cell-based, Bifidobacterium adolescentis; conditions: TEM, 200 μg/ml peptide, 2 mM DTT, 2 h 37 °C, pH 7.4
[14] = Retention of reduced status in buffer with DTT; assay type: physicochemical; conditions: 2 mM DTT in sodium phosphate buffer

Molecule: Human α-defensin 6 [HD-6]
- antibiotic activity, especially under reducing conditions [1]: inhibitory activity
- antibiotic activity, especially under reducing conditions [2]: inhibitory activity
- reduction by the TRX system [3]: not sufficient to completely reduce
- antibiotic activity, especially under reducing conditions [4]: inhibitory activity
- aggregation in the turbidity assay [5]: light-scattering aggregations
- antibiotic activity, especially under reducing conditions [6]: inhibitory activity
- reduction by glutathione [7]: did not lead to any reduction
- antibiotic activity, especially under reducing conditions [8]: inhibitory activity
- reduction by glutaredoxin [9]: did not lead to any reduction
- extent of reduction of disulfide bridges by DTT [10]: remarkably enhanced HD-6 reduction, but the oxidized form of the peptide could still be detected

Molecule: human β-defensin 1 (DHYNCVSSGGQCLYSACPIFTKIQGTCYRGKAKCCK; Beta-defensin 1; UniProt P60022 33-68, looked up) [hBD-1, reference compound]
- activity under reducing conditions against several bacteria [11]: increased activity
- reduction by the TRX system [12]: can also reduce

Molecule: ΔredHD-6: synthetic reduced truncated HD-6 (TCHCRRSCYSTEYSYGTCTVMGINHRFCCL; Defensin-6 reduced; UniProt Q01524 71-100, looked up, fragment)
- ultrastructural alterations of the bacterium [13]: disintegration of stainable intracellular structures
- time for which the peptide retained its completely reduced status [14]: at least 2 h

B1: HD-5: synthetic oxidized human α-defensin 5 (peptide, UniProt Q01523 20-94, looked up)
Defensin alpha 5: ESLQERADEATTQKQSGEDNQDLAISFAGNGLSALRTSGSQARATCYCRTGRCATRESLSGVCEISGRLYRLCCR
modifications: Defensin-5
- reduction by the TRX system [12]: can also reduce
